SMILES strings stand for the structures.

In one assay the target is DNA topoisomerase II (Homo sapiens, UniProt P11388+Q02880). Put plainly: Tested for inhibition of topoisomerase II isolated from HeLa cells by DNA-cleavage assay.
Settings: not given
An outline of the steps:
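HeLa topo II purified from late-log suspension cultures. Reactions were assembled at 4 °C in 50 mM Tris-Cl pH 7.9, 44 mM NaCl, 10 mM MgCl2, 0.5 mM ATP, 3'-32P-end-labeled pBR322 and 10 units enzyme, then run 20 min at 37 °C. SDS/KCl precipitation captured covalent complex, counted by scintillation.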
`Cc1cc(-c2c(F)cc3c(=O)c(C(=O)O)c(C)n(C4CC4)c3c2F)cc(C)n1` had an EC50 greater than 260 µM. Molecule `O=C(O)c1cn(C2CC2)c2c(F)c(-c3ccncc3)c(F)cc2c1=O` gave an EC50 of 17 µM. The molecule `Cc1cc(-c2c(F)cc3c(O)c(C(=O)O)cnc3c2F)cc(C)n1` came in with an EC50 greater than 300 µM. Still for that read-out and setting: next, `Cc1cc(-c2c(F)cc3c(=O)cc(C)n(C4CC4)c3c2F)cc(C)n1`: 16 µM; `Cc1cc(-c2c(F)cc3c(=O)c(C(=O)O)cn(-c4ccc(F)cc4)c3c2F)cc(C)n1`: greater than 430 µM. Consider `Cc1cc(-c2c(F)cc3c(=O)c(C(=O)[O-])cn(C(C)(C)C)c3c2F)cc(C)n1.[Na+]`, for which the EC50 amounted to 74 µM.

The molecule `Cc1cc(-c2c(F)cc3c(=O)c(C(=O)O)cn(C4CC4)c3c2F)ccn1` returned an EC50 of 16 µM.

The molecule `Cc1cc(-c2c(F)cc3c(=O)cc(-c4ccccc4)n(C4CC4)c3c2F)cc(C)n1` came in with an EC50 greater than 240 µM. The same measure, in the same setting: next, `Cc1ccc(-c2c(F)cc3c(=O)c(C(=O)O)cn(C4CC4)c3c2F)c(C)n1`: 53 µM. Same read-out and setting: as for `CN1CCN(c2c(F)cc3c(=O)c(C(=O)O)cn(C4CC4)c3c2F)CC1`, the figure is 150 µM; as for `O=C(O)c1cn(C2CC2)c2c(F)c(-c3ccc(O)cc3)c(F)cc2c1=O`, 1.2 µM; as for `Cc1cc(-c2c(F)cc3c(=O)c(C(=O)O)cn(C4CC4)c3c2F)cc(C)n1` [WIN-57294], 7.6 µM. On the same count and under the same terms, next, `Cc1cc(-c2c(F)cc3c(=O)c(C(=O)O)c(-c4ccccc4)n(C4CC4)c3c2F)cc(C)n1`: greater than 220 µM; `Cc1cc(-c2c(F)cc3c(=O)c(C(=O)O)csc3c2F)cc(C)n1.Cl`: greater than 140 µM. Consider `NC1CCN(c2c(F)cc3c(=O)c(C(=O)O)cn(C4CC4)c3c2F)C1` (centres undefined), for which the EC50 was determined as 340 µM. The same measure, in the same setting: as for `Cc1cc(-c2c(F)c(N)c3c(=O)c(C(=O)O)cn(C4CC4)c3c2F)cc(C)n1`, the figure is 6.2 µM; as for `Cc1cc(-c2c(F)c(F)c3c(=O)c(C(=O)O)cn(C4CC4)c3c2F)cc(C)n1`, 13 µM; as for `O=C(O)c1cn(C2CC2)c2c(F)c(-c3cccnc3)c(F)cc2c1=O`, 52 µM. The same measure, in the same setting: as for `Cc1cc(-c2c(F)c(Sc3ccccc3)c3c(=O)c(C(=O)O)cn(C4CC4)c3c2F)cc(C)n1`, the figure is greater than 420 µM; as for `Cc1cc(-c2c(F)cc3c(=O)c(C(=O)O)cn(CCF)c3c2F)cc(C)n1`, greater than 530 µM. Same read-out and setting: next, `Cc1cc(-c2c(F)cc3c(=O)ccn(C4CC4)c3c2F)cc(C)n1`: 17 µM; `CCn1cc(C(=O)O)c(=O)c2cc(F)c(-c3cc(C)nc(C)c3)c(F)c21`: 110 µM.

For another assay, the system named is P388. Put plainly: In vitro cytotoxicity against P388 murine leukemia cells in culture in a clonogenic assay after 1 hour exposure to drug. The assay is classed as functional, cell-based. The following applies: Mus musculus, P388, 1 h.
For `Cc1cc(-c2c(F)cc3c(=O)c(C(=O)O)cn(C4CC4)c3c2F)cc(C)n1` [WIN-57294], the IC50 was determined as 29 µM. Molecule `COc1cc([C@@H]2c3cc4c(cc3[C@@H](O[C@@H]3O[C@@H]5CO[C@@H](C)O[C@H]5[C@H](O)[C@H]3O)[C@H]3COC(=O)[C@H]23)OCO4)cc(OC)c1O` [ETOPOSIDE] came in with an IC50 of 0.3 µM.

The values are drawn from ChEMBL document CHEMBL1126804, “Mammalian topoisomerase II inhibitory activity of 1-cyclopropyl-6,8- difluoro-1,4-dihydro-7-(2,6-dimethyl-4-pyridinyl)-4-oxo-3-quinolinecarb oxylic acid and related derivatives” (J Med Chem, 1993).
